Data: ChEMBL document CHEMBL2331548, “Identification of N-acyl 4-(3-pyridonyl)phenylalanine derivatives and their orally active prodrug esters as dual acting α4β1 and α4β7 receptor antagonists” (Bioorg Med Chem Lett, 2013)
≈ marks a conversion by molar mass, not a printed value.

Columns and labels:
[1] = Stability in plasma (unknown origin) assessed as unchanged prodrug level; assay type: ADME, cell-free
[2] = Oral bioavailability in rat; assay type: ADME, organism-based; conditions: in vivo
[3] = biological target: hERG (KCNH2) (Homo sapiens, UniProt Q12809); assay: Inhibition of human ERG
[4] = Stability in simulated intestinal fluid at pH 7.5 assessed as half life; assay type: physicochemical; conditions: for half-life: simulated intestinal fluid
[5] = Solubility in simulated gastric fluid at pH 2.0; assay type: physicochemical; conditions: simulated gastric fluid, read-out: solubility
[6] = Solubility in simulated intestinal fluid at pH 7.5; assay type: physicochemical
[7] = Apparent permeability across human Caco2 cells; assay type: ADME, cell-based; conditions: Caco-2
[8] = Clearance in dog at 10 mg/kg, iv; assay type: ADME, organism-based, Canis lupus familiaris; design: dose 10 mg/kg, route intravenous; conditions: in vivo
How it was run: (§1)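 Intravenous pharmacokinetics of the acid: rat and dog dosed at 10 mg/kg, monkey at 15 mg/kg. AUC (ng h/mL), clearance (mL/min/kg) and Vss (mL/kg) derived from plasma levels.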

[9] = AUC in dog at 10 mg/kg, iv; assay type: ADME, organism-based, Canis lupus familiaris; design: dose 10 mg/kg, route intravenous; conditions: plasma; how it was run: as §1
[10] = Clearance in rat at 10 mg/kg, iv; assay type: ADME, organism-based; design: dose 10 mg/kg, route intravenous; conditions: in vivo; how it was run: as §1
[11] = AUC in rat at 10 mg/kg, iv; assay type: ADME, organism-based; design: dose 10 mg/kg, route intravenous; conditions: plasma; how it was run: as §1
[12] = biological target: Integrin alpha-4/beta-7 (Homo sapiens) (UniProt P13612+P26010); assay: Inhibition of human MAdCAM1 binding to integrin alpha4beta7 receptor in human RPMI 8866 cells labeled with Calcein AM relative to RO0270608; assay type: cell-based
How it was run: (§2)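 Serially diluted compound tested for blocking adhesion of Calcein AM-labelled cells to recombinant human counter-ligand: RAMOS cells on VCAM-1 (α4β1) and RPMI 8866 cells on MAdCAM-1 (α4β7). Cells activated beforehand in Mn2+-containing binding buffer for maximal activation. IC50 taken from fluorescence; RO0270608 run on every plate, and relative potency expressed as fold versus this control because cell activity drifted with passage.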

[13] = biological target: T1, Integrin alpha-4/beta-1 (Homo sapiens, UniProt P05556+P13612); assay: Inhibition of human VCAM1 binding to integrin alpha4beta1 receptor in human Ramos cells labeled with Calcein AM relative to RO0270608; assay type: cell-based; how it was run: as §2
[14] = biological target: T2, Integrin alpha-4/beta-7 (Homo sapiens, UniProt P13612+P26010); assay: Inhibition of human MAdCAM1 binding to integrin alpha4beta7 receptor in human RPMI 8866 cells labeled with Calcein AM; assay type: cell-based; how it was run: as §2
T2 sequence (P13612 whole entry): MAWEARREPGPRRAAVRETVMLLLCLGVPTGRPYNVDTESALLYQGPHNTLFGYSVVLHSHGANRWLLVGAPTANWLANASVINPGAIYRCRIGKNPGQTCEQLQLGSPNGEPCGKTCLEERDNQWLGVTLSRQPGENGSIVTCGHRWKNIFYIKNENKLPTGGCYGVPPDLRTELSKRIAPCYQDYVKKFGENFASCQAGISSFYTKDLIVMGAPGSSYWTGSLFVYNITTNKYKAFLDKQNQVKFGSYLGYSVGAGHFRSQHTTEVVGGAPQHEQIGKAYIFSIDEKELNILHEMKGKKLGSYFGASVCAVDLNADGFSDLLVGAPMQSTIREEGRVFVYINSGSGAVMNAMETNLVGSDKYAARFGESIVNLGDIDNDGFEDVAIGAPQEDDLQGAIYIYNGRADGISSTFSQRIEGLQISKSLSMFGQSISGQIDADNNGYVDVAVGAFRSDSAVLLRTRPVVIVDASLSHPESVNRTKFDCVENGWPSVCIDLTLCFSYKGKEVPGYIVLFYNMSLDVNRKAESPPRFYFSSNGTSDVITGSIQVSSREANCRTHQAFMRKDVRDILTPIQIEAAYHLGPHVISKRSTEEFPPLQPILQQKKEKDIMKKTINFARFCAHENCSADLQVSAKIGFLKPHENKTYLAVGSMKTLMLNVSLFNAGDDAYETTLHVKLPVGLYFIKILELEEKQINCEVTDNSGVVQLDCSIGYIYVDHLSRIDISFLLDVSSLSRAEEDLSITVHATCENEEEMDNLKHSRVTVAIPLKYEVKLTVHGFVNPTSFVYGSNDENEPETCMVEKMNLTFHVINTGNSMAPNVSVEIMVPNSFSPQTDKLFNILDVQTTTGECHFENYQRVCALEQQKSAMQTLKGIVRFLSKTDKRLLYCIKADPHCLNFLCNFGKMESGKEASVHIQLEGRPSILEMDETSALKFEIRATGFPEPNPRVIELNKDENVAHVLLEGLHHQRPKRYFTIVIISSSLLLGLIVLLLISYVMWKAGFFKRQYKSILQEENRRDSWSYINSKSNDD
T2 sequence (P26010 whole entry): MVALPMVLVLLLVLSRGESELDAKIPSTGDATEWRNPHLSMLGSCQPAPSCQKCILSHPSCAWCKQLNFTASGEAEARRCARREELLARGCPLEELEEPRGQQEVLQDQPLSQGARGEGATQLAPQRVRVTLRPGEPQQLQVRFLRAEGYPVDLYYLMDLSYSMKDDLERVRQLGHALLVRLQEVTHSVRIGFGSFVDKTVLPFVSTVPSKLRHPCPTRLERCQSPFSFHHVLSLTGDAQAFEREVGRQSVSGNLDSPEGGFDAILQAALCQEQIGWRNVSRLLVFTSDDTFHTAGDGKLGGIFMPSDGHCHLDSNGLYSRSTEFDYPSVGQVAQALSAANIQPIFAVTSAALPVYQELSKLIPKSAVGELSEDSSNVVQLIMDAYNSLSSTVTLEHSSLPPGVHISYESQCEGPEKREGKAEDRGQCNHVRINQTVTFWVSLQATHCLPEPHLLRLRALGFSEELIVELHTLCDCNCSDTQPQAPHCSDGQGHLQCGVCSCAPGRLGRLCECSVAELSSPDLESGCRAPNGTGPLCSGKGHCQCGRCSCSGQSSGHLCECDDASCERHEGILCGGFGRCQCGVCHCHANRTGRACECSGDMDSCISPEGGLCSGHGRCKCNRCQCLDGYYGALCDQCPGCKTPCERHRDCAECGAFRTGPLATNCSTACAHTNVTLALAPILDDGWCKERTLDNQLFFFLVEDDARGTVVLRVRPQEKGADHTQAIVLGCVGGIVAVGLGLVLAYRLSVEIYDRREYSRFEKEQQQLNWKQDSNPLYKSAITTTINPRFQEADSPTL

[15] = biological target: T1, Integrin alpha-4/beta-1; assay: Inhibition of human VCAM1 binding to integrin alpha4beta1 receptor in human Ramos cells labeled with Calcein AM; assay type: cell-based; how it was run: as §2
[16] = AUC in monkey at 15 mg/kg, iv; conditions: cynomolgus monkey, plasma
[17] = Clearance in monkey at 15 mg/kg, iv; conditions: cynomolgus monkey, in vivo

Chain of hERG (KCNH2) (Q12809 whole entry): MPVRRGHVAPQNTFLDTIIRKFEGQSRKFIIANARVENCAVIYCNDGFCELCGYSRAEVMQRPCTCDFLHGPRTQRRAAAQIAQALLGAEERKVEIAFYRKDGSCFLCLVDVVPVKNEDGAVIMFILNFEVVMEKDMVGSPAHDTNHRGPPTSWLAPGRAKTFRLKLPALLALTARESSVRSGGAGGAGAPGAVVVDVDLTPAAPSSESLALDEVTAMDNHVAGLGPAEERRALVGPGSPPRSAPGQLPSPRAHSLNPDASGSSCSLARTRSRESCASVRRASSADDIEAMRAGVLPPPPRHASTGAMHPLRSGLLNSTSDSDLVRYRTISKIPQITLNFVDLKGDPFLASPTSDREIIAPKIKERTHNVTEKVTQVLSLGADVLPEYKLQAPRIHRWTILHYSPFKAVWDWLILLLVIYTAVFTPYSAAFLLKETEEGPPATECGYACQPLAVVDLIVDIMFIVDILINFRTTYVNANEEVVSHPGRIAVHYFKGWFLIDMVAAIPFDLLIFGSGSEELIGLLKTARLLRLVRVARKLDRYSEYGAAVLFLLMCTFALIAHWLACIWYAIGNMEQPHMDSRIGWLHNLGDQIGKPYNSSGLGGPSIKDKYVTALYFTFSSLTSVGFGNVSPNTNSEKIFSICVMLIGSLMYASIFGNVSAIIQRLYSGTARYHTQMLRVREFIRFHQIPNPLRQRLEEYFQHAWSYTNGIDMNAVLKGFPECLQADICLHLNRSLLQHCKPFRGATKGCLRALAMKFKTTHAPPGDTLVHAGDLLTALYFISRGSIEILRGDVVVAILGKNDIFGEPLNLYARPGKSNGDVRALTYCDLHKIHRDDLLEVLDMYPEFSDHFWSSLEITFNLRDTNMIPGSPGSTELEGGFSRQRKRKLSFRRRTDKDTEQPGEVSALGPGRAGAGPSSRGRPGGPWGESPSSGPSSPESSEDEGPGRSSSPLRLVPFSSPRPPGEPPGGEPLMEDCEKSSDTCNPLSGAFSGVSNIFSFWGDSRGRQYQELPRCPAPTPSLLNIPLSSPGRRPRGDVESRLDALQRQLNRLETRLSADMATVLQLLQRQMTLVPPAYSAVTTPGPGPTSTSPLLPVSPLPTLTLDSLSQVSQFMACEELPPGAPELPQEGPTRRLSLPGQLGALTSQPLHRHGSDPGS
T1 sequence (P05556 whole entry, one chain of several): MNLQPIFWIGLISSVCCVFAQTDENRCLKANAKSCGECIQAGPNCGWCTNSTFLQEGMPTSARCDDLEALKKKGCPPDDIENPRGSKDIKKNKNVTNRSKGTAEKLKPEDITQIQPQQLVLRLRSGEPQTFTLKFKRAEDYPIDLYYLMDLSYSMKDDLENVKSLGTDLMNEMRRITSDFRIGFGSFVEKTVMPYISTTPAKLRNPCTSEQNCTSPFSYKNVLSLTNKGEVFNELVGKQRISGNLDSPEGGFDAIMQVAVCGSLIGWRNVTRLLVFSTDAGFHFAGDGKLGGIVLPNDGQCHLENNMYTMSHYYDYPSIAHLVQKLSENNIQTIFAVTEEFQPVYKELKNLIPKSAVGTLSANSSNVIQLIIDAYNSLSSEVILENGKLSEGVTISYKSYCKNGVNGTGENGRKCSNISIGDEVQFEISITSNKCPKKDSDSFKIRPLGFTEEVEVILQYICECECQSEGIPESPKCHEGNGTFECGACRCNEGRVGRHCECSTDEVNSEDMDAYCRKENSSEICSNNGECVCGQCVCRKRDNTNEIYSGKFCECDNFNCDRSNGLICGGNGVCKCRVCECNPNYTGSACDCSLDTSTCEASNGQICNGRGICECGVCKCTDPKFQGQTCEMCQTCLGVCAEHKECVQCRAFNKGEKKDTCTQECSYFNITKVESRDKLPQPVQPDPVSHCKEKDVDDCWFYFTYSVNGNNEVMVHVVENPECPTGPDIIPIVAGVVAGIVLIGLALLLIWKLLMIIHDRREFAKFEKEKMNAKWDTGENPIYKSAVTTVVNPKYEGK

| Stability [1] | bioavailability [2] [%] | half-life [4] [h] | solubility [5] [µg/mL] | solubility [6] [µg/mL] | Papp [7] [×10⁻⁶ cm/s] | clearance [8] [mL/min/kg] | AUC [9] [ng·h/mL] | clearance [10] [mL/min/kg] | AUC [11] [ng·h/mL] | Ratio IC50 [12] | Ratio IC50 [13] | IC50 [14] [µM] | IC50 [15] [µM] | AUC [16] [ng·h/mL] | clearance [17] [mL/min/kg] | Stability ([4]; simulated gi fluid) | Structure (SMILES) | IC20 [3] [µM] |
| --- | --- | --- | --- | --- | --- | --- | --- | --- | --- | --- | --- | --- | --- | --- | --- | --- | --- | --- |
| Stable | 15 | 4 | > 13000 | 200 (≈ 312 µM) | 16.2 | – | – | – | – | – | – | – | – | – | – | – | Cc1cc(C(F)(F)F)c(-c2ccc(C[C@H](NC(=O)c3c(Cl)cccc3Cl)C(=O)OCCN3CCOCC3)cc2)c(=O)n1C | 11 |
| – | – | – | – | – | 0.14 | 16.5 | 10900 | 15.7 | 10900 | 6.5 | 0.81 | 0.042 | 0.032 | 35100 | 3 | – | Cc1cc(C(F)(F)F)c(-c2ccc(C[C@H](NC(=O)c3c(Cl)cccc3Cl)C(=O)O)cc2)c(=O)n1C | – |
| – | – | – | 0.8 (≈ 1.31 µM) | 0.7 (≈ 1.14 µM) | 6.3 | – | – | – | – | – | – | – | – | – | – | Stable | Cc1cc(C(F)(F)F)c(-c2ccc(C[C@H](NC(=O)c3c(Cl)cccc3Cl)C(=O)OCC(=O)N(C)C)cc2)c(=O)n1C | – |
| – | 12 | 0.5 | > 5000 | – | 9.6 | – | – | – | – | – | – | – | – | – | – | – | CCN(CC)CCOC(=O)[C@H](Cc1ccc(-c2c(C(F)(F)F)cc(C)n(C)c2=O)cc1)NC(=O)c1c(Cl)cccc1Cl | 11.7 |
